From ChEMBL document CHEMBL4145662, “Novel Nonsteroidal Progesterone Receptor (PR) Antagonists with a Phenanthridinone Skeleton” (ACS Med Chem Lett, 2018)
Calls of active or inactive are those of the source. The calls are words filed in the database; no cut-off is given here.

Assays:
Type in all cases: cell-based
[1] = target: T1, Nuclear receptor ROR-beta (Homo sapiens, UniProt Q92753); assay: Antagonist activity at human RORbeta1 expressed in HEK293 cells after 24 hrs by luciferase reporter gene assay
T1 sequence (Q92753 whole entry): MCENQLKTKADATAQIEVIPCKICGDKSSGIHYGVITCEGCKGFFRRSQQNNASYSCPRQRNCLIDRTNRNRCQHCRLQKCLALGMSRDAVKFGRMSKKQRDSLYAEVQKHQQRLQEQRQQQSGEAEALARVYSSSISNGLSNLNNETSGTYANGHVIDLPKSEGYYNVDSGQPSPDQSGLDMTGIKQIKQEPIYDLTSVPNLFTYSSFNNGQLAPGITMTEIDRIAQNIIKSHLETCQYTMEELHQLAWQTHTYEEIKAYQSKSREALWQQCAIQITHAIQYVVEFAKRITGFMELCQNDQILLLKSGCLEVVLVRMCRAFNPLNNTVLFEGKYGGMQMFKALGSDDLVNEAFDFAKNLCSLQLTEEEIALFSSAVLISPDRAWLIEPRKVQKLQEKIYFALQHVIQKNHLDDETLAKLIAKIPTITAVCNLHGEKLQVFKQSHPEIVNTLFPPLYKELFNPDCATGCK
Summary of the method: (§1)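 Inverse agonism at RORα, RORβ or RORγ measured by reporter gene assay.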

[2] = target: T2, Progesterone receptor (Homo sapiens, UniProt P06401); assay: Antagonist activity at PR in human T47D cells assessed as inhibition of progesterone-induced alkaline phosphatase activity measured after 24 hrs
T2 sequence (P06401 whole entry): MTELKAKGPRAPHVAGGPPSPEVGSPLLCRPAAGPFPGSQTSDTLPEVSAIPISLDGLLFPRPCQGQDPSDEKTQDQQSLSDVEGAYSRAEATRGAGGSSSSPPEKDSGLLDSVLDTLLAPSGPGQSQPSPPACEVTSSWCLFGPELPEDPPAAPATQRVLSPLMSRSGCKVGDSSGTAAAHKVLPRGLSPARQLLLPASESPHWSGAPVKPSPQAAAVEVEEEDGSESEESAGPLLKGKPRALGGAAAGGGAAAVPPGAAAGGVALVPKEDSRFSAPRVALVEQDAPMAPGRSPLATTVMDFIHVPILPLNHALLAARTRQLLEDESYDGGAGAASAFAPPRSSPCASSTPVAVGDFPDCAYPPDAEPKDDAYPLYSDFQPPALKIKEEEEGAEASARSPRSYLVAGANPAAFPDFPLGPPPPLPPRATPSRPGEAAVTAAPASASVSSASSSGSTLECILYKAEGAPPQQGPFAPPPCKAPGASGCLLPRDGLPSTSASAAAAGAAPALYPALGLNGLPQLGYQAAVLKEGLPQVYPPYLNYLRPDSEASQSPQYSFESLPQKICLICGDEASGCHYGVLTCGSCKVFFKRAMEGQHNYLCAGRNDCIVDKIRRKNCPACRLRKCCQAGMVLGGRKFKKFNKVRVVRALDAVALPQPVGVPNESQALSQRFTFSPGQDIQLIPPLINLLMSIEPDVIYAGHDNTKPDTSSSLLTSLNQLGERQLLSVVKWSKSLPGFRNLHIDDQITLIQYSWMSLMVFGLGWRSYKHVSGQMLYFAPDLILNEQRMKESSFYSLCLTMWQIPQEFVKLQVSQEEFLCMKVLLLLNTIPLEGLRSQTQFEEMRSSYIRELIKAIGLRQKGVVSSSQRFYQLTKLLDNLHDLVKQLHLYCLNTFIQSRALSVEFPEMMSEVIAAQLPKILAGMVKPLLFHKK

[3] = species: Homo sapiens; assay: Selectivity ratio of IC50 for human CMX-AR expressed in HEK293 cells to IC50 for PR in human T47D cells assessed as inhibition of progesterone-induced alkaline phosphatase activity
[4] = species: Homo sapiens; assay: Selectivity ratio of IC50 for human GAL4N-fused LXRalpha LBD expressed in HEK293 cells to IC50 for PR in human T47D cells assessed as inhibition of progesterone-induced alkaline phosphatase activity
[5] = species: Homo sapiens; assay: Selectivity ratio of IC50 for human RORgamma1 expressed in HEK293 cells to IC50 for PR in human T47D cells assessed as inhibition of progesterone-induced alkaline phosphatase activity
[6] = target: T3, Nuclear receptor ROR-alpha (Homo sapiens) (UniProt P35398); assay: Antagonist activity at human RORalpha1 expressed in HEK293 cells at 20 uM after 24 hrs by luciferase reporter gene assay; summary of the method: as §1
T3 sequence (whole entry): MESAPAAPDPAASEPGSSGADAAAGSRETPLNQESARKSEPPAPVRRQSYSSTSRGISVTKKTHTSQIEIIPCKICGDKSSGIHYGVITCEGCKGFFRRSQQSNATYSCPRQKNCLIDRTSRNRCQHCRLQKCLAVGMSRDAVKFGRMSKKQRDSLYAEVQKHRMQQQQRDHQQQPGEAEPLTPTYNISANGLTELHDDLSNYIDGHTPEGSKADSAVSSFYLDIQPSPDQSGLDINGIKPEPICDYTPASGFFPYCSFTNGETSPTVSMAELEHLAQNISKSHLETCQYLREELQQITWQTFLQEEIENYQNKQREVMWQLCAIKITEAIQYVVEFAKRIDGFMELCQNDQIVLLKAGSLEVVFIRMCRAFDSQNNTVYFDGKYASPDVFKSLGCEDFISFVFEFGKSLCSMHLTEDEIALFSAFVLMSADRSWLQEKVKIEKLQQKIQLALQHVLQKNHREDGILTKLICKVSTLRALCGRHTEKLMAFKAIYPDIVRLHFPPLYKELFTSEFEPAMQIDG

[7] = species: Homo sapiens; assay: Selectivity ratio of IC50 for human CMX-GRalpha expressed in HEK293 cells to IC50 for PR in human T47D cells assessed as inhibition of progesterone-induced alkaline phosphatase activity
[8] = target: T4, Oxysterols receptor LXR-beta (Homo sapiens, UniProt P55055); assay: Antagonist activity at human GAL4N-fused LXRbeta LBD expressed in HEK293 cells assessed as reduction in T0901317-induced transactivation activity after 24 hrs by luciferase reporter gene assay
T4 sequence (P55055 whole entry): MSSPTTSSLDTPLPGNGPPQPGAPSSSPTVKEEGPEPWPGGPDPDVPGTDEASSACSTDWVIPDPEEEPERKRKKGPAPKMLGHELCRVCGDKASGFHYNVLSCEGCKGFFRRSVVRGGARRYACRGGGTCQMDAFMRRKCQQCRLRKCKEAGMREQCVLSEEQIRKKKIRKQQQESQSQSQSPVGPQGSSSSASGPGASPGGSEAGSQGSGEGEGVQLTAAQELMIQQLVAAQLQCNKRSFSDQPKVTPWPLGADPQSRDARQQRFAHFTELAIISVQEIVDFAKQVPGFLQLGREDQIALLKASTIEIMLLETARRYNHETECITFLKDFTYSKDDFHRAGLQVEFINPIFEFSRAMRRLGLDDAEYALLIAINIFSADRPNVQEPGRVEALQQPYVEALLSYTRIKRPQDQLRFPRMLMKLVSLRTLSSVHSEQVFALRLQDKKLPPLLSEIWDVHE

Row | IC50 [1] | IC50 [2] | Activity [6] | IC50 [8] | Compound | Ratio IC50 [3] | Ratio IC50 [4] | Ratio IC50 [5] | Ratio IC50 [7]
1 | > 20000 nM | 46 nM | inactive |  | Cc1cc(C(O)(C(F)(F)F)C(F)(F)F)cc2c1[nH]c(=O)c1cc(F)ccc12 | > 30 | > 300 | > 300 | > 300
2 | > 20000 nM | 150 nM | inactive | > 20000 nM | Cc1cc(C(O)(C(F)(F)F)C(F)(F)F)cc2c1[nH]c(=O)c1ccccc12 | > 100 | > 100 | > 100 | > 100
3 | > 20000 nM | 27 nM | inactive | > 20000 nM | Cc1cc(C(O)(C(F)(F)F)C(F)(F)F)cc2c3ccc(F)cc3c(=O)n(C)c12 | > 10 | > 300 | > 300 | > 300
